From ChEMBL document CHEMBL3352269, “Discovery of 2-Pyridylpyrimidines as the First Orally Bioavailable GPR39 Agonists” (ACS Med Chem Lett, 2014)
Calls of active or inactive are those of the source. The rule behind the calls is not given here.

Tests used:
Protein Gpr39 = target: T1, Protein Gpr39 (Rattus norvegicus, UniProt A6QR73); test: Agonist activity at rat GPR39 expressed in HEK293 cells by IP1 assay; type: functional, cell-based
T1 sequence (A6QR73 whole entry): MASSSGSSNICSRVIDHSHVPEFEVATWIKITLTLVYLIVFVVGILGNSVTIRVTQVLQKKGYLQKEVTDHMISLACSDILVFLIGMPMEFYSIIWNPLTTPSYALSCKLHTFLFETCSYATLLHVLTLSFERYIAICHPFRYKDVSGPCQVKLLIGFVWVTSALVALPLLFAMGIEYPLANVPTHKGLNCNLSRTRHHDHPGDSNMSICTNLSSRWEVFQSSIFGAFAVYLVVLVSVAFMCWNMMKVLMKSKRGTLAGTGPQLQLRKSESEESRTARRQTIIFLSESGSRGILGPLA
Outline: (§1)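 Gαq signalling read as inositol-1-phosphate (IP1) accumulation in HEK293 cells overexpressing human, mouse or rat GPR39. EC50 taken from an 11-point dose–response curve run in triplicate. Replicates range from 1 to 4, with standard deviation where available.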

[1] = target: T2, G-protein coupled receptor 39 (Homo sapiens, UniProt O43194); test: Agonist activity at human GPR39 expressed in HEK293 cells by cAMP assay; type: functional, cell-based
T2 sequence (O43194 whole entry): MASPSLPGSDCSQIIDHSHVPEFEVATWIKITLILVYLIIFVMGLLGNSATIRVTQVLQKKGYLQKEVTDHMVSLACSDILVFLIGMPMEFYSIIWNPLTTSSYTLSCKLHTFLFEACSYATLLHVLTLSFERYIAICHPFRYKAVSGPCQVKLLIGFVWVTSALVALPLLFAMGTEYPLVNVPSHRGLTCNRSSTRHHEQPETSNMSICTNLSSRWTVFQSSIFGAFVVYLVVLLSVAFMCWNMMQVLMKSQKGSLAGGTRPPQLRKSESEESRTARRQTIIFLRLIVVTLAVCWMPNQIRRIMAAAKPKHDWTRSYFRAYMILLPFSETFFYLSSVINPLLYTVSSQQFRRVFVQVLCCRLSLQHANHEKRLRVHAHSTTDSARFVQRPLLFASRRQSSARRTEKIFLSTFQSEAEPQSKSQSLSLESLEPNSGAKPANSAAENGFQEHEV
Outline: (§2)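 cAMP accumulation (Gαs signalling) in HEK293 cells overexpressing human GPR39. Dose–response curve run in triplicate, 1–16 replicates. EC50 derived from the curve. Percent efficacy is expressed relative to the cAMP response to 25 μM forskolin.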

[2] = target: T3, G-protein coupled receptor 39 (Homo sapiens) (UniProt O43194); test: Agonist activity at human GPR39 expressed in HEK293 cells by cAMP assay relative to forskolin; type: functional, cell-based; outline: as §2
T3 sequence (whole entry): T2 sequence (O43194 whole entry)

[3] = target: T2, G-protein coupled receptor 39; test: Agonist activity at human GPR39 expressed in HEK293 cells by IP1 assay; type: functional, cell-based; outline: as §1
[4] = target: T4, G-protein coupled receptor 39 (Mus musculus, UniProt Q5U431); test: Agonist activity at mouse GPR39 expressed in HEK293 cells by IP1 assay; type: functional, cell-based; outline: as §1
T4 sequence (Q5U431 whole entry): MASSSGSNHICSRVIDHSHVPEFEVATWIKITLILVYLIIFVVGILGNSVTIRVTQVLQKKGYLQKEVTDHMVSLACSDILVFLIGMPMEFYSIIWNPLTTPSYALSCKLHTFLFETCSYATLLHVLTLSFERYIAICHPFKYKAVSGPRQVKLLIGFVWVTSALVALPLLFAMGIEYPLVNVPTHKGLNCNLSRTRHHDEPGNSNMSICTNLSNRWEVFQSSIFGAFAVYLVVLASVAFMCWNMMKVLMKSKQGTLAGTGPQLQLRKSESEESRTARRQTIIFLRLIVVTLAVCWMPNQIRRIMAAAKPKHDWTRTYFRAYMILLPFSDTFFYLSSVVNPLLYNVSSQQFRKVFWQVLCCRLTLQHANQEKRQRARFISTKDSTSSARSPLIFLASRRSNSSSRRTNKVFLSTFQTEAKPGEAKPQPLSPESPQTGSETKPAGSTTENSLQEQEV

[5] = Hepatic clearance in rat liver microsomes; type: ADME
Outline: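 Predicted hepatic clearance calculated from intrinsic clearance in rat liver microsomes.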

[6] = Induction of GLP1 secretion in mouse STC1 cells incubated for 2 hrs by fluorescent bead based ELISA method; type: functional, cell-based; conditions: STC-1, 2 h
Outline: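 Mouse enteroendocrine STC-1 cells, which express endogenous GPR39, were assayed for GLP-1 secretion over a dose–response run in triplicate. Maximal activity is expressed as fold increase in GLP-1 over the DMSO control.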

[7] = Protection against cytokine-induced cell death in rat INS-1E cells assessed as caspase 3/7 activity; type: functional, cell-based
Outline: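 Rat insulinoma INS-1E cells (beta-cell phenotype) were treated with cytokines to induce cell death. Caspase 3/7 activity was the read-out. Dose–response run in triplicate.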

[8] = Permeability from apical to basolateral side in human Caco2 cells; type: ADME, cell-based; conditions: Caco-2, read-out: permeability
Mus musculus = test: Increase in GLP1 level in C57BL/6 mouse at 30 mg/kg, po concurrently dosed with 3 mg/kg, po DPP4 inhibitor PKF275-055 followed by glucose challenge after 1 hr post drug dose; type: functional
Outline: (§3)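 Male C57BL/6 mice were dosed orally with compound together with a DPP-IV inhibitor. After 1 h they were challenged with oral glucose at 3 g/kg. Active GLP-1 and plasma exposure were measured 30 min later. One-way ANOVA with Dunnett's post-test against the vehicle group.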

[9] = Plasma concentration in C57BL/6 mouse at 30 mg/kg, po concurrently dosed with 3 mg/kg, po DPP4 inhibitor PKF275-055 followed by glucose challenge after 1 hr post drug dose; type: ADME, organism-based; outline: as §3
[10] = target: T3, G-protein coupled receptor 39 (Homo sapiens); test: Agonist activity at human GPR39 expressed in HEK293 cells in presence of sub-EC50 dose of zinc chloride by IP1 assay; type: functional, cell-based

| EC50 [3] [nM] | EC50 [4] [nM] | CLhep predicted [5] [mL/min/kg] | Structure (SMILES) | other results |
| --- | --- | --- | --- | --- |
|  |  |  | [Cl-].[Cl-].[Zn+2] [ZINC CHLORIDE] | EC50 (Protein Gpr39): 4040 nM; EC50 [1]: 3600 nM; Efficacy [2]: 48% |
| 87 | 304 |  | CNc1nc(NCc2ccncc2)cc(-c2ccccn2)n1 |  |
| 25 | 34 | > 52.3 | CNc1nc(NC2(c3ccc(Cl)cc3)CCC2)cc(-c2ccccn2)n1 |  |
| 5000 | 1500 |  | CC(C)(C)CNc1nc(NCC2CC2)cc(-c2ccccn2)n1 |  |
| 1 |  | 25.9 | CNc1nc(NCc2ccc(NC(C)=O)cc2F)cc(-c2ccccn2)n1 | EC50 (Protein Gpr39): 0.6 nM; EC50 [1]: 350 nM; Efficacy [2]: 55%; EC50 [6]: 200 nM; EC50 [7]: 40 nM |
| 73 | 365 |  | CNc1nc(NCC(C)(C)C)cc(-c2ccccn2)n1 |  |
| 2200 | 10000 |  | COCCNc1nc(NCC2CC2)cc(-c2ccccn2)n1 |  |
| 30 | 8 | 31.9 | CNC(=O)c1ccc(CNc2cc(-c3ccccn3)nc(NC)n2)cc1 |  |
| 15 | 3 |  | CNc1nc(NCc2ccc(Cl)cc2)cc(-c2ccccn2)n1 |  |
| 3 | 8 | 33.6 | CNc1nc(NCc2ccc(NS(C)(=O)=O)cc2)cc(-c2ccccn2)n1 | EC50 (Protein Gpr39): 3 nM; EC50 [1]: 180 nM; Efficacy [2]: 55%; EC50 [6]: 1300 nM; EC50 [7]: 400 nM; Papp A→B [8]: 6.9 ×10⁻⁶ cm/s; fold change (FC) (Mus musculus): <2; concentration at 1 h [9]: 2000 nM |
|  |  |  | O=S(=O)(NC[C@H]1CC[C@H](CNc2cc(-c3ccccn3)nc(NCC3CC3)n2)CC1)c1ccc(F)cc1 | Activity [10]: Active |
| 0.8 | 0.5 | > 52.3 | CNc1nc(NCc2ccc(Cl)cc2Cl)cc(-c2ccccn2)n1 |  |
| 1180 | 2610 |  | CNc1nc(Nc2ccc(N(C)C(C)=O)cc2)cc(-c2ccccn2)n1 |  |
